ChEMBL document CHEMBL1145072, “Synthesis and biological evaluation of novel flavone-8-acetic acid derivatives as reversible inhibitors of aminopeptidase N/CD13” (J Med Chem, 2003)
pIC50: −log10 of the molar value.

Experiments:
U-937 = assay: In vitro cytotoxicity towards U937 cell growth was evaluated after 3 days of incubation (10e-4 M); format: functional, Homo sapiens
In short: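 Human monoblastic U937 cells in RPMI 1640 with 10% heat-inactivated FCS, 5% CO2, 37 °C; seeded at 0.5 × 10⁵ cells/mL in fresh medium and exposed continuously to 10^-4 M compound for 3 days. Cells then washed twice and counted, and viability determined by trypan blue exclusion.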

[1] = target: Aminopeptidase N (Homo sapiens) (UniProt P15144); assay: In vitro inhibition of aminopeptidase N (APN) activity in intact U937 cells in presence of Ala-pNA and 10e-3 M concentration of compound; format: cell-based; conditions: U-937
In short: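 Intact U937 cells (5 × 10⁵) incubated 15 min at 37 °C in 0.1 mL peptidase buffer with Ala-pNA (0.5 mg/mL) and compound at 10^-3 M. pNA release read at 405 nm. Remaining activity expressed as percent of uninhibited control; mean of three to ten experiments ± SD.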
Target sequence in this assay (P15144 whole entry): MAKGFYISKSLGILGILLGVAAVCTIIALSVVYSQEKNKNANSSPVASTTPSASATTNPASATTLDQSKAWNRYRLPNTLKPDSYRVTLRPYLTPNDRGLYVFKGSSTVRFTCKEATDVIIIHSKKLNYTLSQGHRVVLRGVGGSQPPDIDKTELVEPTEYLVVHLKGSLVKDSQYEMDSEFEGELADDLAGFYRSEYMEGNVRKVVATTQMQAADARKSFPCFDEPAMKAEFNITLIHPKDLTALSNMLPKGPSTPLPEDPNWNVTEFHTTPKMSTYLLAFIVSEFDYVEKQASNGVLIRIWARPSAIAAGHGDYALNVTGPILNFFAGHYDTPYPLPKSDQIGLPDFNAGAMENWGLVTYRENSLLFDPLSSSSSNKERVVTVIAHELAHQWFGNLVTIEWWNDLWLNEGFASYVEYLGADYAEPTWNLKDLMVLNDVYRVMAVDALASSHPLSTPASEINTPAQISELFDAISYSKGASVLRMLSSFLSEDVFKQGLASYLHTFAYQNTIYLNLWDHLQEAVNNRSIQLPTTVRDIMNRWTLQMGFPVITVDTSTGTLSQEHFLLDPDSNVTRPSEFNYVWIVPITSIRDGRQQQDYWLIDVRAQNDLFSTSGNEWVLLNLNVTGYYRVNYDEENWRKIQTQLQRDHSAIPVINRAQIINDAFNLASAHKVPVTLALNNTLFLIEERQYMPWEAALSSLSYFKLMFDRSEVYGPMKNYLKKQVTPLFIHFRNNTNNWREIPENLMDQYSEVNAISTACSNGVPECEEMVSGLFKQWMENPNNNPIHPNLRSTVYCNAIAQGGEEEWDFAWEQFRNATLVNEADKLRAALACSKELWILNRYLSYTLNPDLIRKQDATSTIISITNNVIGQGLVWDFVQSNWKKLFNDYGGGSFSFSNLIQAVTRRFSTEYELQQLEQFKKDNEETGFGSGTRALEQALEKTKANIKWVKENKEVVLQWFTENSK

[2] = target: Aminopeptidase N (Homo sapiens) (UniProt P15144); assay: Inhibitory concentration of compound towards cell surface aminopeptidase N (APN/CD13) on human U937 cells
Target sequence in this assay (P15144 whole entry, looked up): as the sequence (P15144 whole entry) above

[3] = target: T1, Neprilysin (Rattus norvegicus) (UniProt P07861); assay: Inhibition of neutral endopeptidase (NEP[…]) at 0.3*10e-3 M compound concentration
T1 sequence (whole entry): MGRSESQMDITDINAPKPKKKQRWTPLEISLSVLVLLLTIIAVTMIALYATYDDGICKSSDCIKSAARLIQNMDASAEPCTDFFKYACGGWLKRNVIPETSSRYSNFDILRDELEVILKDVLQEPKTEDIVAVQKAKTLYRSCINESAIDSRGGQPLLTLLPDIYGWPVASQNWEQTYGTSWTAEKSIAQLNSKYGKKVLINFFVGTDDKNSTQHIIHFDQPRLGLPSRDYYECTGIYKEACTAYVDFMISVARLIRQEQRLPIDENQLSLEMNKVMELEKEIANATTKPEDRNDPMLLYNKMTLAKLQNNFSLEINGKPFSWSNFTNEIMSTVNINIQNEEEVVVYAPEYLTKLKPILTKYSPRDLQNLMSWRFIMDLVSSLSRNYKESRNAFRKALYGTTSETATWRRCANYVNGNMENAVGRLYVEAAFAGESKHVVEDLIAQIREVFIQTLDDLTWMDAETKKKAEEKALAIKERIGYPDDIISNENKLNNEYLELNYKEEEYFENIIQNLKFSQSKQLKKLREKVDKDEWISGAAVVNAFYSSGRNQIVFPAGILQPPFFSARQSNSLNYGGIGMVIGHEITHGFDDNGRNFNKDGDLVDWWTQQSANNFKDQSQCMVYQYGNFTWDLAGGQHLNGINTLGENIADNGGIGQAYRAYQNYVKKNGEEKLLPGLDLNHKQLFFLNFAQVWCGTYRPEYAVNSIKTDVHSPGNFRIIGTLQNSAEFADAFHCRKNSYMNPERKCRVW

[4] = target: T2, Aminopeptidase N (Sus scrofa) (UniProt P15145); assay: Inhibition of cell surface aminopeptidase N (APN/CD13) at 0.3*10e-3 M compound concentration
T2 sequence (whole entry): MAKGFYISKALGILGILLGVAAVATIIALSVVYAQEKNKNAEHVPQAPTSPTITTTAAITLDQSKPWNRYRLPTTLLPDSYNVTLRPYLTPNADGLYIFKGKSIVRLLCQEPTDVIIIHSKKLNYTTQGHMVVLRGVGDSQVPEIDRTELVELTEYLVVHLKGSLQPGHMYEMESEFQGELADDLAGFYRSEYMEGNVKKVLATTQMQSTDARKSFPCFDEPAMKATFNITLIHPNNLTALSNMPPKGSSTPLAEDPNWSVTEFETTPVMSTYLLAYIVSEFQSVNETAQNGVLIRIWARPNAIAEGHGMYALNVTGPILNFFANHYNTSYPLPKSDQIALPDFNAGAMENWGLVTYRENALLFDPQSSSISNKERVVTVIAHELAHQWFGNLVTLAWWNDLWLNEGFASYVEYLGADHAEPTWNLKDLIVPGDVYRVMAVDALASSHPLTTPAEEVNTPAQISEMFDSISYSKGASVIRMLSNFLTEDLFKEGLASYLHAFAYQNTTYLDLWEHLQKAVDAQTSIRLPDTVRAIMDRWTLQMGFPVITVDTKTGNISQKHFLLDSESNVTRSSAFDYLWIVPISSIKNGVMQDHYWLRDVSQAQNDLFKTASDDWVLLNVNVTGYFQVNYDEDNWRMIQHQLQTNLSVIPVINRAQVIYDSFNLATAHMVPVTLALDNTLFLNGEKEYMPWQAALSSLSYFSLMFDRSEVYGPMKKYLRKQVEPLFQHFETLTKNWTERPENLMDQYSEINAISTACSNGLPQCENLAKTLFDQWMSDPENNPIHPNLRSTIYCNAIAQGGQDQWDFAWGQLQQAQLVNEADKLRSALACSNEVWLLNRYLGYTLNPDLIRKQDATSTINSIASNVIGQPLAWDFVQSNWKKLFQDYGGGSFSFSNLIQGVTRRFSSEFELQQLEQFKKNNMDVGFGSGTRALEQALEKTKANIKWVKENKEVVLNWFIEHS

| SMILES | Cytotoxicity (U-937) [%] | inhibition [1] [%] | pIC50 [2] | inhibition [3] [%] | inhibition [4] [%] |
| --- | --- | --- | --- | --- | --- |
| O=C(O)Cc1cccc2c(=O)cc(-c3ccccc3[N+](=O)[O-])oc12 | >80 | 83 |  |  |  |
| O=C(O)Cc1cccc2c(=O)c([N+](=O)[O-])c(-c3ccccc3[N+](=O)[O-])oc12 | <10 | 88 | 4.60 |  |  |
| O=C(O)Cc1cccc2c(=O)c([N+](=O)[O-])c(-c3ccccc3)oc12 | <10 | 68 |  |  |  |
| COc1cccc(-c2oc3c(CC(=O)O)cccc3c(=O)c2[N+](=O)[O-])c1[N+](=O)[O-] | <10 | 75 |  |  |  |
| O=C(O)Cc1cccc2c(=O)c([N+](=O)[O-])c(-c3cccc([N+](=O)[O-])c3)oc12 | <10 | 44 |  |  |  |
| COCOC(=O)Cc1cccc2c(=O)c3c(oc12)-c1ccccc1OC(=O)N3 | >95 | 25 |  |  |  |
| O=C(O)Cc1cccc2c(O)c3nc4ccccc4c-3oc12 | 30 | 10 |  |  |  |
| O=C(O)Cc1cccc2c(=O)c([N+](=O)[O-])c(-c3ccc([N+](=O)[O-])cc3)oc12 | <10 | 63 |  |  |  |
| O=c1cc(-c2ccccc2)oc2ccccc12 [FLAVONE] | <10 | 5 |  |  |  |
| COCOC(=O)Cc1cccc2c(=O)c([N+](=O)[O-])c(-c3ccccc3[N+](=O)[O-])oc12 | >85 | 48 |  |  |  |
| O=c1c([N+](=O)[O-])c(-c2ccccc2[N+](=O)[O-])oc2ccccc12 | >40 | < 5 |  |  |  |
| COc1ccc([N+](=O)[O-])c(-c2oc3c(CC(=O)O)cccc3c(=O)c2[N+](=O)[O-])c1 | <10 | 80 |  |  |  |
| O=C(O)Cc1cccc2c(=O)c3c(oc12)-c1ccccc1NC(=O)N3 | <10 | 8 |  |  |  |
| O=C(O)Cc1cccc2c(=O)c([N+](=O)[O-])c(-c3ccccc3OCc3ccccc3)oc12 | >55 | 76 |  |  |  |
| O=C(O)Cc1cccc2c(=O)c([N+](=O)[O-])c(-c3ccccc3C(=O)OCc3ccccc3)oc12 | >40 | 77 |  |  |  |
| O=c1cc(-c2ccccc2)oc2cc(O)c(O)c(O)c12 |  |  |  | 36 | 57 |
| O=c1c(O)c(-c2ccc(O)c(O)c2)oc2cc(O)cc(O)c12 |  |  |  | 49 | 73 |

| SMILES | Cytotoxicity (U-937) [%] | inhibition [1] [%] | pIC50 [2] | inhibition [3] [%] | inhibition [4] [%] |
| --- | --- | --- | --- | --- | --- |
| CC(C)C[C@H](NC(=O)[C@@H](O)[C@H](N)Cc1ccccc1)C(=O)O [UBENIMEX] | >40 | 85 |  |  |  |
| O=C(O)Cc1cccc2c(=O)c([N+](=O)[O-])c(-c3ccccc3Cl)oc12 | 30 | 76 |  |  |  |
| O=C(O)Cc1cccc2c(=O)c3c(oc12)-c1ccccc1OC(=O)N3 | 30 | 19 |  |  |  |
| COc1ccc(-c2oc3c(CC(=O)O)cccc3c(=O)c2[N+](=O)[O-])cc1[N+](=O)[O-] | <10 | 61 |  |  |  |
| O=C(O)Cc1cccc2c(=O)cc(-c3ccccc3)oc12 [MITOFLAXONE] | <10 | 30 |  |  |  |
| O=c1c([N+](=O)[O-])c(-c2ccccc2)oc2ccccc12 | <10 | 30 |  |  |  |
| O=CCc1cccc2c(=O)c([N+](=O)[O-])c(-c3ccccc3)oc12 | >40 | 51 |  |  |  |
| Cl.Nc1c(-c2ccccc2)oc2c(CC(=O)O)cccc2c1=O | <10 | 33 |  |  |  |
| COC(=O)Cc1cccc2c(=O)c([N+](=O)[O-])c(-c3ccccc3)oc12 | <10 | < 5 |  |  |  |
| COC(=O)c1ccccc1-c1oc2c(CC(=O)O)cccc2c(=O)c1[N+](=O)[O-] | <10 | 66 |  |  |  |
| COc1cc(-c2oc3cc(O)cc(O)c3c(=O)c2O)ccc1O |  |  |  | 49 | 73 |
| C=CCc1cccc2c(=O)c([N+](=O)[O-])c(-c3ccccc3[N+](=O)[O-])oc12 | <10 | 16 |  |  |  |
| COc1ccc(-c2oc3c(CC(=O)O)cccc3c(=O)c2[N+](=O)[O-])cc1 | >40 | 64 |  |  |  |
| COc1ccccc1-c1oc2c(CC(=O)O)cccc2c(=O)c1[N+](=O)[O-] | >20 | 69 |  |  |  |
| COCOC(=O)Cc1cccc2c(=O)c(N)c(-c3ccccc3O)oc12 | >65 | 19 |  |  |  |
| COCOC(=O)Cc1cccc2c(=O)c([N+](=O)[O-])c(-c3ccccc3OCc3ccccc3)oc12 | >95 | 32 |  |  |  |
